Columns and labels:
[1] = melting temperature; fluorescence melt of hairpins on a sequencing array, two-state fit, raised by 9.35 °C to match UV melts; conditions: sodium 0.088 M
In short: (§1)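 Folding enthalpy and melting temperature come from bootstrapped two-state fits to Cy3 fluorescence of library hairpins carrying annealed Cy3 and quencher oligos on a sequenced MiSeq flow cell. Imaging was done in 50 mM Na-HEPES pH 8.0, 25 mM NaCl, stepping by 2.5 °C up to 60 °C, and signals were normalised to pre-quench Cy3 and to control constructs. Results of four replicates were combined by inverse variance, and fitted temperatures were raised by 9.35 °C to match UV melts.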

[2] = folding enthalpy; higher = less favourable; fluorescence melt of hairpins on a sequencing array, two-state fit; conditions: sodium 0.088 M
In short: as §1

Row | Sequence | Tm [1] | folding enthalpy [2]
1 | GGGGTCGGAAACGGCTCC ((.(.((....)).).)) | 49.6 °C | -42.8 kcal/mol
2 | GATCATCCCATGATC ((((((...)))))) | 50.4 °C | -38.4 kcal/mol
3 | CGCGGAAGGTCCGCG ((((((...)))))) | 69.2 °C | -27.1 kcal/mol
4 | GATCTGTCTTCAGATC ((((((....)))))) | 51.4 °C | -38.7 kcal/mol
5 | GGCGCCGAAAGGCTGCC ((((((....))).))) | 67.1 °C | -19.4 kcal/mol
6 | GATGGCGGAAACACCATC (((((.(....).))))) | 47.2 °C | -34.3 kcal/mol
7 | GATCAGGCGACTGATC ((((((....)))))) | 56.4 °C | -36.8 kcal/mol
8 | GCCGTGACGAAAGTCGGC (((..(((....)))))) | 57.1 °C | -23.3 kcal/mol
9 | GATCCTCGGAGGATC ((((((...)))))) | 51.6 °C | -33.5 kcal/mol
10 | GGGAACGAAAGTTGGCCC ((((((....)))..))) | 32 °C | -14.7 kcal/mol
11 | GAGCTACGAAAGTATCTC (((.(((....))).))) | 36.9 °C | -25.1 kcal/mol
12 | AAAACGAAAGTTTT (((((....))))) | 47.3 °C | -14.8 kcal/mol
13 | GATCCGGGCACGGATC ((((((....)))))) | 67.8 °C | -31.1 kcal/mol
14 | GATCGGAAACCCGATC ((((((....)))))) | 53.9 °C | -34.6 kcal/mol
15 | GGCGCTGGAAACGGCGTC (.(((.(....).))).) | 54.3 °C | -28 kcal/mol
16 | GCCCTCGAAAGAGATGGC ((((((....)))..))) | 46.4 °C | -23.6 kcal/mol
17 | GCCCAGCGAAAGCTTCGC ((..(((....)))..)) | 40.3 °C | -6.41 kcal/mol
18 | GCTCGGCGAAAGCCCTGC ((..(((....)))..)) | 53.4 °C | -7.65 kcal/mol
19 | CGCGCGGAAACGCATGCG ((((((....)))..))) | 52.9 °C | -32.8 kcal/mol

Row | Sequence | Tm [1] | folding enthalpy [2]
20 | GTGCTTACGAAAGTACAC (((..(((....)))))) | 34 °C | -9.43 kcal/mol
21 | GGCGCCGCGAAAGCGGCC (((..(((....)))))) | 49.1 °C | -5.39 kcal/mol
22 | GAGTGAGCGAAAGCTCTC (((..(((....)))))) | 32.9 °C | -9.01 kcal/mol
23 | GACAGCGCGAAAGCGGTC (((..(((....)))))) | 41.8 °C | -11.4 kcal/mol
24 | GCAAGCGAAAGCTGGTGC ((((((....)))..))) | 47.6 °C | -20.9 kcal/mol
25 | GCGGCTGACCGC ((((....)))) | 58.1 °C | -24.3 kcal/mol
26 | GGCACGGGAAACCGCGCC (((.(((....))).))) | 63.5 °C | -44.1 kcal/mol
27 | GACGCAGGAAACCGCATC ((.((.(....).)).)) | 28.5 °C | -12.4 kcal/mol
28 | GAAGGAGGAAACTCCTTC (((((((....))))))) | 58.3 °C | -33.6 kcal/mol
29 | GATCAGTCGTCTGATC ((((((....)))))) | 52.3 °C | -36.5 kcal/mol
30 | GATCGTTAGCACGATC ((((((....)))))) | 51.4 °C | -32.3 kcal/mol
31 | GCGGGCGAAAGCCACCGC ((((((....)))..))) | 59.2 °C | -17.4 kcal/mol
32 | GGGGGTCGAAAGACTCCC (((.(((....))).))) | 63.4 °C | -43.5 kcal/mol
33 | GTGGAAGGAAACTTCTAC ((.((((....)))).)) | 39.3 °C | -27.8 kcal/mol
34 | GCATCGGGAAACCGATAC (.(((((....))))).) | 41.5 °C | -13.7 kcal/mol
35 | GAAATACGAAAGTATTC (((.(((....)))))) | 38.9 °C | -12.8 kcal/mol
36 | GATAACCCGAAAGGGATC (((..(((....)))))) | 28.9 °C | -17.8 kcal/mol
37 | GTAGCTGGAAACAGCTAC (((((((....))))))) | 66 °C | -39 kcal/mol
38 | GACTTCGGAAACGGAGTC ((((.((....)).)))) | 49.4 °C | -39 kcal/mol
